# APJ ag = APJ receptor agonism. activation, % at 20 µM. 0.11% of 330,000 active. AID 2520. CHO-K1 APJ PathHunter beta-arrestin, luminescence; 0% DMSO wells, 100% apelin. P35414;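 active = activation more than six SD over the plate average, tested at 20 µM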;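 also: 0% = DMSO alone and 100% = apelin-13 at 10 nM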
#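 Incubation: overnight seeding, 90 min compound at 25 °C, 1 h detection; test system: PathHunter CHO-K1 APJ (AGTRL-1) beta-arrestin reporter cells; amount: 1000 cells/well; doses: one dose, 20 µM compound, 1% DMSO; measured by: beta-gal luminescence; measure: agonist-driven arrestin binding to APJ; benchmarks: negative DMSO alone, positive Apelin-13 at 10 nM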
# CCR6 antagonist = antagonists of human CCR6 receptor | P51684 | 0.49% of 340,000 active | AID 493098 | CHO-K1 CCR6 PathHunter beta-arrestin, luminescence, CCL20-stimulated | inhibition, % at 20 µM;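 active = compounds whose inhibition of the agonist-driven luminescence signal at 20 µM reaches about 50%, limit read from the data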;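 also: cells stimulated with CCL20 at 14 nM final; plate controls were DMSO with CCL20 for no effect and DMSO without agonist for full effect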
# EBI2 block = blocks human EBI2 receptor beta-arrestin signaling. P32249. EBI2 beta-arrestin recruitment, luminescence, 7a,25-OHC stimulated. inhibition, % at 5 µM. 0.81% of 360,000 active; in the data active = inhibition above about 38%;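 also: enzyme fragment complementation signal reports receptor beta-arrestin coupling in cells; 0% = agonist plus DMSO wells and 100% = wells without agonist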
# Target sequence (P32249 whole entry, looked up, the tested form may be a part): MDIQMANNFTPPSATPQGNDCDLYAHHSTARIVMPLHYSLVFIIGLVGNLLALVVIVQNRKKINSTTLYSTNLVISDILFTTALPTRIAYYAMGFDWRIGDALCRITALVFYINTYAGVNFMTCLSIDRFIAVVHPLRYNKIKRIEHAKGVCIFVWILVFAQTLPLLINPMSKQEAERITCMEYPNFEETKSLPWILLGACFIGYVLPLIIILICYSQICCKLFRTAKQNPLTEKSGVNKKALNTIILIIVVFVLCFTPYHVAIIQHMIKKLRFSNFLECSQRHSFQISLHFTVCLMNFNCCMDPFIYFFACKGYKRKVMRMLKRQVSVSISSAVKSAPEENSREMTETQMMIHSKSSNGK
# APJ antag = blocks the human apelin receptor APJ. P35414. CHO-K1 APJ beta-arrestin complementation, luminescence. inhibition, % at 20 µM. 0.32% of 330,000 active. AID 2521;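 active = inhibition above about 40% at 20 µM, limit read from the data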;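 also: cells challenged with 10 nM apelin-13 agonist together with compound; plate controls were apelin-13 plus DMSO wells for no effect and DMSO wells lacking apelin-13 for full effect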
# CXCR6 block = inhibitors of human CXCR6 receptor. inhibition, % at 20 µM. O00574. 0.36% of 360,000 active. CHO-K1 PathHunter CXCR6 beta-arrestin, luminescence; in the data active = inhibition above about 34%, passing the limit was not always enough;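 also: antagonist mode with CXCL16 agonist at 10 nM final; 0% = 10 nM CXCL16 with DMSO and 100% = unstimulated wells without agonist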
# EBI2 conf = confirmation of human EBI2 receptor antagonists. shares compounds with EBI2 block. EBI2 beta-arrestin luminescence, 7a,25-OHC antagonism. inhibition, % at 5 µM. 29% of 2,400 active. AID 651997;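 active = inhibition of at least 50%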
# EBI2 agonist = activates EBI2, counter-screen for EBI2 antagonists | shares compounds with EBI2 block | activation, % at 5 µM | 2,400 tested, under 10 active | EBI2-expressing cells, agonist mode, luminescence, 60 min; 0% vehicle, 100% 7α,25-dihydroxycholesterol control;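 active = activation of at least 50%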
# bGal counter = beta-galactosidase inhibition counter-screen; AID 652176; shares compounds with EBI2 block; inhibition, % at 5 µM; purified beta-galactosidase, luminescent Galacton Star, 15 min; 1% of 2,400 active;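 active = replicate-average signal at least 3 plate SD below neutral wells, shown as high inhibition, flagging enzyme-inhibiting false positives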;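 also: 0% = DMSO wells with enzyme and 100% = wells lacking enzyme; higher means stronger loss of beta-gal luminescence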
# * hit, by the source's call; . = no result given. Compounds with a hit are over-represented: about 1.5% of the library has one in this group of screens.
SMILES,APJ ag,CCR6 antagonist,EBI2 block,APJ antag,CXCR6 block,EBI2 conf,EBI2 agonist,bGal counter
COc1cccc2c1cc1c(=O)n(CC(=O)NCc3ccccn3)nc(C)n12,4.2,5.9,2.0,31.1,11.6,.,.,.
CSc1ccc(NC(=O)N2CCC(C(=O)c3ccc(F)cc3)CC2)cc1,-3.0,9.3,63.8*,2.3,-5.4,54.7*,1.3,-2.2
Cc1nc2ccc(NC(=O)c3ccc([N+](=O)[O-])cc3)cc2[nH]1,3.4,-8.4,-4.6,-27.2,-1.2,.,.,.
Cc1ccn2c(=O)nc(SCC(=O)NCc3ccccc3Cl)nc2c1,3.1,2.4,-1.9,8.1,1.5,.,.,.
CC(C)=CCN1CCN(CCC2=C(C)CCCC2(C)C)CC1CCO (centres undefined),-2.8,14.6,-4.3,17.8,-23.4,.,.,.
COc1ccc(N2CCN(C(=O)c3cc4c(C)nc5ccccc5c4o3)CC2)cc1,-2.5,2.4,53.8*,9.1,0.7,42.5,0.8,7.6
COc1ccc(NC(=O)c2sc(SCc3ccccc3)nc2N)cc1,-4.6,6.3,88.3*,2.9,1.5,68.8*,-0.3,-12.2
O/N=C\c1cnc(N2CCN(c3ccccc3)CC2)s1,-4.8,12.7,-2.8,6.5,-9.8,.,.,.
Cc1cc(C2(c3ccc(O)c(C)c3)C(=O)Nc3ccccc32)ccc1O,-1.5,-9.4,66.7*,8.0,5.4,36.7,-0.5,-12.0
COc1ccc(CN(CC2CCC(C(=O)O)CC2)C(=S)Nc2cc(Cl)ccc2OC)cc1 (centres undefined),-2.3,2.0,-8.5,-10.8,-5.4,.,.,.
O=C(NCC(c1ccco1)N1CCc2ccccc2C1)c1ccccc1 (centres undefined),3.8,14.0,-3.7,22.6,2.6,.,.,.
COc1ccc(COC(=O)C2CCN(C(=O)c3ccc(Cl)cc3)CC2)cc1F,-5.2,26.6,48.9*,10.7,4.4,49.0,0.1,-0.1
Cn1c(NCC(O)CO)nc2c1c(=O)n(Cc1ccc(Cl)c(Cl)c1)c(=O)n2C (centres undefined),1.1,-3.3,2.7,3.0,1.9,.,.,.
Cc1ccc(S(=O)(=O)NCC(=O)OCC(=O)N(CCC#N)c2ccccc2)cc1,-1.1,5.2,-5.7,9.8,2.6,.,.,.
O=C(c1cc(-c2ccc(Cl)cc2)n[nH]1)N1CCN(C(=O)c2ccco2)CC1,-2.8,-4.7,42.4*,-5.5,-6.9,28.5,2.1,9.4
COc1ccc(-n2cc(-c3ccccc3)nc2SC)cc1,0.8,11.7,42.2*,20.0,-0.8,34.5,-0.2,3.5
O=C(NCc1ccncc1)c1ccc(NS(=O)(=O)c2ccc(F)cc2)cc1,6.1,1.4,-14.6,7.8,-1.5,.,.,.
CC(NC(=O)c1cc([N+](=O)[O-])cc([N+](=O)[O-])c1)C1CC2CCC1C2 (centres undefined),15.1,-15.8,-4.7,-52.2,-16.0,.,.,.
Cc1cc(N=O)c(C)cc1O,.,.,6.9,.,-0.5,.,.,.
CCn1c(=O)cc(C(=O)OC)sc1=Nc1ccc(F)c(F)c1,-0.8,14.2,51.2*,12.7,8.5,53.3*,1.6,6.1
COc1ccccc1/C=C/C(=O)N1CCN(S(=O)(=O)c2cc(C)ccc2C)CC1,-5.3,7.5,85.3*,9.3,0.7,76.0*,-1.4,-19.7
N#Cc1ccc(OCC(O)CN2CCN(c3ncc(C(F)(F)F)cc3Cl)CC2)cc1 (centres undefined),-4.0,11.6,48.4*,-7.8,-12.3,32.4,-1.2,-16.2
Cc1ccc(C(=O)N2CCC(C(=O)c3ccc(Cl)cc3)CC2)cc1,-1.9,4.9,60.9*,4.2,5.2,40.6,0.7,12.2
CCc1nc2ccc(C(=O)NCCOc3ccc(OC)cc3)cn2c1N(C)C(=O)COc1ccccc1,.,.,52.8*,.,-2.7,35.0,0.8,-1.1
COc1ccccc1N1CCN(C(=O)c2cc3ccccc3[nH]2)CC1,3.0,5.0,73.2*,4.9,-11.1,55.5*,1.8,4.5
Cc1ccc2oc(=O)c3cnn(CC(=O)N4CCc5ccccc5C4)c3c2c1,-0.5,14.6,46.8*,23.1,4.0,15.4,-1.1,-13.0

# From PubChem BioAssay
